Compounds with a hit are over-represented: about 2.3% of the library has one in this group of screens.
TRPC6 activator: activators of mouse TRPC6 channel; Q61143; HEK293-TRPC6 membrane potential dye fluorescence; stronger effect = higher value; B-score at 10 µM; 0.13% of 310,000 active; AID 2550;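 active means B-score of the integrated fluorescence ratio above library mean plus 3 SD, and starting fluorescence ratio within library mean plus 5 SD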;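 further: higher score means more depolarization so channel activation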
TRPC4 agonist: TRPC4 (mouse) channel activation; Q9QUQ5; HEK293 TRPC4beta/mu-opioid, Fluo4 calcium fluorescence; stronger effect = higher value; B-score at 10 µM; 0.49% of 310,000 active;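 active means B-score above 5 SD of library B-scores, and initial fluorescence ratio not above library mean plus 5 SD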;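 further: positive B-score marks a calcium rise read as TRPC4 activation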
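System – HEK293 cells stably co-expressing mouse TRPC4beta and mu-opioid receptor · Signal – Fluo4 calcium-sensitive dye fluorescence, kinetic, 1 Hz baseline · Benchmarks – buffer (low) and maximal DAMGO (high) · Read-out – B score of integrated fluorescence ratio per well · Incubation – dye loading 45 min room temperature, 110 s kinetic read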
TRPC4 block: blocks the mouse TRPC4 cation channel; Q9QUQ5; B-score at 10 µM; HEK293 TRPC4beta/mu-opioid, DAMGO-evoked Fluo4 calcium flux; stronger effect = lower value; 0.39% of 300,000 active; AID 2247;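 active means B-score over 3 SD under the library average, no early fluorescence shift, positive overall ratio signal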
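test system = HEK293 cells with stable TRPC4beta plus mu-opioid receptor expression | detection = Fluo4 Ca2+ flux fluorescence | read-out = integrated fluorescence ratio relative to baseline, converted to per-well B score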
TRPC6 inh: inhibitors of mouse TRPC6 channel; Q61143; HEK293-TRPC6, membrane potential dye, ACh-evoked depolarization; stronger effect = lower value; B-score at 10 µM; 1.1% of 310,000 active; AID 2553;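 active means B-score under library mean minus 3 SD, initial fluorescence not abnormally high, positive integrated signal ratio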;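 further: B-score derived from integrated fluorescence ratio over the kinetic read; more negative B-score means stronger inhibition of depolarization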
TRPC4 potent: allosterically enhances the mouse TRPC4 cation channel; B-score at 10 µM; HEK293 TRPC4beta/mu-opioid, DAMGO EC20, Fluo-4 Ca2+ flux; stronger effect = higher value; Q9QUQ5; 0.42% of 310,000 active;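 active means B-score of calcium response area above 5 SD of library B-scores, with initial fluorescence ratio within 5 SD of library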
Yeast superoxide: lowers age-related superoxide in aged yeast cells; S. cerevisiae aged cells, superoxide DHE fluorescence; stronger effect = lower value; superoxide response (% of plate mean), % at 10 µM; 0.18% of 330,000 active;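 active means superoxide response under a set limit, about three screen SD below normal, cut at about 65% in these data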;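 further: yeast aged for seven days with compound at 30 °C before DHE staining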
Numbers stand for hits; - = inactive; . = no result given.

SMILES | TRPC6 activator | TRPC4 agonist | TRPC4 block | TRPC6 inh | TRPC4 potent | Yeast superoxide
CCC(C)(C)n1nnnc1CN(Cc1cccs1)Cc1cc2cc(OC)ccc2[nH]c1=O | - | - | - | - | 11 | -
O=C(NC(=S)NNC(=O)c1ccccc1[N+](=O)[O-])c1ccc(Br)cc1 | - | 142 | - | - | - | -
c1ccc(CN2C3=NCCN3c3ccccc32)cc1 | - | - | - | - | - | -
COC(=O)c1sc(-c2ccccc2)cc1NC(=O)C1CC1 | - | - | - | - | - | -
COc1ccccc1CNC(=O)COC(=O)c1ccc([N+](=O)[O-])o1 | . | . | . | . | . | -
CN(CC(=O)Nc1c(Cl)cccc1Cl)C(=O)CC1Sc2ccccc2NC1=O (centres undefined) | - | - | -6 | - | - | -
c1ccc(-c2nc(NCc3cccs3)c3ccccc3n2)cc1 | - | - | - | - | - | -
COCC(=O)NCCc1ccc(S(N)(=O)=O)cc1 | - | - | - | - | - | -
OCCN1CCN(c2ncnc3c2sc2nc(N4CCOCC4)c4c(c23)CCC4)CC1 | - | - | - | - | - | -
O=C(c1cc2cc(Br)cc(Br)c2oc1=O)N1CCCC1 | - | - | - | - | 17 | -
COc1cccc(C(=O)NCCCN2CCN(CCCNC(=O)c3cccc(OC)c3)CC2)c1 | - | - | - | - | 12 | -
COC(=O)C1=C(COc2ccccc2)NC(=O)NC1c1ccc(Cl)cc1 (centres undefined) | - | - | - | - | 11 | -
O=C(CCN1CCCCC1)Nc1cccc(Cl)c1 | - | - | - | - | - | -
O=C1NCN(c2ccccc2)C12CCN(CCCC(c1ccc(F)cc1)c1ccc(F)cc1)CC2 | - | 116 | - | - | - | -
C=CCn1c(SCC(=O)N2CC(C)OC(C)C2)nnc1-c1ccncc1 (centres undefined) | . | . | . | . | . | -
CCn1c2ccccc2c2nnc(NN)nc21 | - | 45 | - | - | 15 | -
O=C(CN1CCOCC1)Nc1c2c(nc3ccccc13)N(Cc1ccccc1)CC2 | - | - | - | - | - | -
Cc1ccc(C)c(CN2CCC(CNC(=O)Nc3ccc(C)c(C)c3)CC2)c1 | - | - | - | - | 11 | -
Cc1ccccc1N=C1c2cc([N+](=O)[O-])ccc2-c2ncccc21 | - | - | - | - | - | -
CCSC1=C(C#N)C(c2cccs2)C(C(=O)OC)=C(C)N1 (centres undefined) | - | - | - | - | - | -
COc1ccc(CCNC(=O)CSc2nc3[nH]ncc3c(=O)n2-c2ccc(C)c(Cl)c2)cc1OC | - | - | - | - | - | .
COCCNC(=O)c1ccc(N2CC3CC(C2)c2cccc(=O)n2C3)c(NC(=O)c2ccc(F)cc2)c1 (centres undefined) | - | - | - | - | - | -
C=CCNC(=S)N1CCN(C2CCCCC2)CC1 | - | - | - | - | 32 | -
Cc1ccn2cc(CCNC(=O)C3CC=CCC3C(=O)O)nc2c1 (centres undefined) | - | 202 | - | - | - | -
COc1ccccc1NC(=O)C(C)OC(=O)CSCC(=O)Nc1ccc(C)cc1C (centres undefined) | . | . | . | . | . | -
SMILES | TRPC6 activator | TRPC4 agonist | TRPC4 block | TRPC6 inh | TRPC4 potent | Yeast superoxide
CN1CCCC(OC(=O)c2cccc(Br)c2)C1 (centres undefined) | - | 58 | - | - | - | -
c1csc(CNc2nc(-c3cccs3)nc3ccccc23)c1 | - | - | -6 | - | - | -
COc1nnc(-c2ccc(C)c(S(=O)(=O)NCC3CCCO3)c2)c2ccccc12 (centres undefined) | - | - | - | - | - | -
Cc1ccc(CNc2ncc(-c3ccccc3)n2C)o1 | - | - | - | - | - | -
CC1=C(C(=O)NCc2ccccc2)C(c2cc(Br)cc(Br)c2OC(C)C)NC(=O)N1 (centres undefined) | - | - | - | - | 17 | -
CCC(C)[C@H](Nc1nc(-c2ccccc2)nc2c1oc1ccccc12)C(=O)O (some centres undefined) | - | - | -6 | - | - | -
Cc1ccc(-c2c[n+](CC(=O)Nc3nc(-c4ccc(F)cc4)cs3)c3n2CCC3)cc1 | - | - | -6 | - | - | -
CCOc1ccc(C(=O)Nc2ccc3nc(N4CCN(CC)CC4)cc(C)c3c2)cc1 | - | - | - | - | - | -

Screens from PubChem BioAssay.
